# Measurements collected from several papers.
# Each line is one published result; the experiments were not run side by side.
# Target: Protein kinase C epsilon type (PRKCE, Homo sapiens, UniProt Q02156)
Compound,test,setting,endpoint,value
Cc1nc(N2CC[C@@H](O)C2)ncc1-c1cc(C(F)(F)F)cc2[nH]ncc12,"cell-free assay, competition with immobilised ligand",1 µM,remaining binding,88%
Cn1cncc1C1=CN(c2ncnc3[nH]cnc23)CCS1,"enzyme activity, inhibitor, radiometric",50 nM,inhibition,25.8%
CC(C)(C)c1nc(-c2cccc(NS(=O)(=O)c3c(F)cccc3F)c2F)c(-c2ccnc(N)n2)s1,"enzyme activity, inhibitor, radiometric",1 µM,remaining activity,132%
CNCc1ccccc1-c1csc([C@H](C)Nc2nc(C)nc3cc(OC)c(OC)cc23)c1,"cell-free assay, competition with immobilised ligand",1 µM,remaining binding,78%
COc1cc2ncnc(Nc3ccc(Oc4ccccc4)cc3C)c2cc1OC,"enzyme activity, inhibitor",1 µM,inhibition,0%
O=C(Nc1cccnn1)N1CC(C/C=C/c2cncc(Oc3ccc(C(F)(F)F)cn3)n2)C1,"cell-free assay, competition with immobilised ligand",1 µM,remaining binding,100%
Cc1ccc(Nc2nccc(N(C)c3ccc4c(C)n(C)nc4c3)n2)cc1S(N)(=O)=O,"enzyme activity, inhibitor",10 µM,inhibition,12%
CS(=O)(=O)Nc1cccc(-c2csc(NC(=O)CSc3nc4nccnc4c(=O)n3CCc3ccccc3)n2)c1,"enzyme activity, inhibitor",10 µM,inhibition,-9%
CCCS(=O)(=O)Nc1ccc(F)c(C(=O)c2c[nH]c3ncc(-c4ccc(Cl)cc4)cc23)c1F,"enzyme activity, inhibitor",1 µM,inhibition,< 10%
CC(C)(O)[C@H]1CC[C@H](Nc2ccc3ncc(-c4cccc(C(F)(F)F)c4)n3n2)CC1,"enzyme activity, inhibitor",1 µM,remaining activity,60.1%
CN(C)C[C@H]1CCn2c(c(C3=C(c4cn(C)c5ccccc45)C(=O)NC3=O)c3ccccc32)C1,cell-free assay,0.5 µM,remaining signal,2.73%
O=C(O)c1cc(-c2ccc(C3CCNCC3)cc2)c2ccc(-c3ccc(C(F)(F)F)cc3)cc2c1,"cell-free assay, competition with immobilised ligand",1 µM,remaining binding,100%
O=C(Nc1nccs1)C(c1cc(F)ccc1O)N1Cc2ccccc2C1=O (stereo not shown),"enzyme activity, inhibitor",1 µM,inhibition,14%
COc1ccc2c(c1)O[C@H](c1ccc(OC)c(OC)c1)C[C@@H]2NC(=O)C1(c2ccc3c(c2)OC(F)(F)O3)CC1,"cell-free assay, competition with immobilised ligand",1 µM,remaining binding,90%
O=C1Nc2ccc(Cl)cc2C1=Cc1cc(Cl)c(O)c(Cl)c1,cell-free assay,0.5 µM,remaining signal,100%
Cc1cc(NC(=O)c2cccc3cc(-c4cccc5[nH]nc(N)c45)ccc23)ccc1F,"enzyme activity, inhibitor",0.1 µM,activity vs control,84%
COc1cc(Cl)c(C(=O)N[C@@H](CN[C@H]2CC[C@@H](N)CC2)Cc2ccc(C#N)cc2)cc1-c1ccc(CN[C@H](C)c2ccc(C)cc2)o1,"enzyme activity, inhibitor",1 µM,remaining activity,85%
Nc1cnc(N2CCc3cc(S(=O)(=O)Nc4c(F)cc(Cl)cc4F)cc(N4CCCC4=O)c32)nc1,"cell-free assay, competition with immobilised ligand",1 µM,remaining binding,100%
O=C(Nc1cnn(-c2csc(C(=O)NC3COC3)c2)c1)Nc1ccccc1Cl,"enzyme activity, inhibitor",5 µM,remaining activity,102%
CCOC(=O)c1cc2cc(-c3cc(C(=O)NCc4ccc(C(=O)O)cc4)nn3C)ccc2[nH]1,"cell-free assay, competition with immobilised ligand",0.1 µM,remaining binding,90%
N#CCCc1ccc2c(c1)-c1[nH]c3ccc([N+](=O)[O-])cc3c1CC(=O)N2,cell-free assay,0.5 µM,remaining signal,95.4%
CCCOc1ccc(OC)c(F)c1C(=O)c1ccc(C(=O)N[C@@H]2CNC[C@H]2NC(=O)c2ccc3[nH]ncc3c2)cc1,"enzyme activity, inhibitor",10 µM,remaining activity,67%
Nc1nc(Nc2ccc(S(N)(=O)=O)cc2)nn1C(=O)c1c(F)cccc1F,cell-free assay,0.5 µM,remaining signal,97.2%
O=C(Nc1cccnn1)N1CCC(=Cc2cccc(Oc3ccc(C(F)(F)F)cn3)c2)CC1,"cell-free assay, competition with immobilised ligand",1 µM,remaining binding,82%
C=CC(=O)Nc1cc(Nc2nccc(Nc3cc(Cl)c(F)cc3C(C)(C)O)n2)c(OC)cc1N1CC[C@@H](N(C)C)C1,"enzyme activity, inhibitor",1 µM,inhibition,2%
